Our source for the Drug uptake and logD values is ChEMBL document CHEMBL1629437, “A novel PET marker for in vivo quantification of myelination” (Bioorg Med Chem, 2010).

Calls of active or inactive are those of the source.

For data set [1], the species on record is Mus musculus. Kind of data set: Binding affinity to myelin sheath in Plp-Akt-DD transgenic mouse corpus callosum by fluorescence assay. It counts as tissue-based. The method, boiled down:
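Perfusion-fixed (4% PFA) brains from Plp-Akt-DD mice and wild-type SWR/J littermates (5 months old) were cut into 10 μm coronal cryosections and stained in vitro with 10 μM MeDAS. Fluorescence was imaged in the corpus callosum from the midline to below the apex of the cingulum, 8 images per mouse, 20× objective. Images were thresholded against Black-Gold reactivity and intensity was expressed relative to WT set at 100. n = 4, unpaired Student's t-test.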

The species entered for data set [2] is Mus musculus. Put plainly: Binding affinity to myelin sheath in Plp-Akt-DD transgenic mouse corpus callosum at 10 uM after 20 mins. It counts as tissue-based. As to conditions: tested as the 11C-labelled form.
For data set [3], the system named is Mus musculus. Kind of data set: In vivo binding affinity to myelin sheath in Plp-Akt-DD transgenic mouse corpus callosum at 25 mg/kg, iv after 30 mins by fluorescent microscopic analysis. It counts as functional, organism-based. Details: dose 25 mg/kg. The settings on record: tested as the 11C-labelled form. In outline: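 Anesthetized Plp-Akt-DD mice and control littermates received MeDAS, 25 mg/kg (about 0.5 mg), by tail vein. After 30 min they were perfused with saline and then 4% PFA. Brains were postfixed overnight, cryoprotected in 30% sucrose and cut into 10 μm cryosections. Sections were imaged directly by fluorescence microscopy, with Black-Gold staining done for comparison.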

Data set [4] deals with Intestine. Put plainly: Biodistribution in Swiss-Webster mouse intestine at 3.7 MBq, iv after 5 mins. It counts as ADME, organism-based. As to conditions: in vivo. The method, boiled down: (§1)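 About 3.7 MBq (100 μCi) of [11C]MeDAS was given by tail vein to Swiss-Webster mice, which were euthanized by cardiac excision at 5, 30 and 60 min. Heart, liver, spleen, lung, kidney, stomach and intestine were removed and counted in an automatic gamma well-counter. Results are %ID/organ, n = 3, mean ± SD.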

Data set [5] relates to Stomach. Kind of data set: Biodistribution in Swiss-Webster mouse stomach at 3.7 MBq, iv after 5 mins. It counts as ADME, organism-based. The settings on record: in vivo. The method, boiled down: as §1
Data set [6] deals with Spleen. Put plainly: Biodistribution in Swiss-Webster mouse spleen at 3.7 MBq, iv after 30 mins. It counts as ADME, organism-based. As to conditions: in vivo, 0.5 h. The method, boiled down:
as §1

Data set [7] deals with Liver. Kind of data set: Biodistribution in Swiss-Webster mouse liver at 3.7 MBq, iv after 30 mins. It counts as ADME, organism-based. As to conditions: in vivo, 0.5 h. The method, boiled down: as §1
Data set [8] relates to Intestine. Put plainly: Biodistribution in Swiss-Webster mouse intestine at 3.7 MBq, iv after 30 mins. It counts as ADME, organism-based. As to conditions: in vivo, 0.5 h. In outline: as §1
Data set [9] can be described thus: Drug uptake in Swiss-Webster mouse corpus callosum at 111 MBq, iv. The settings on record: in vivo.
For data set [10], the system named is Lung. Put plainly: Biodistribution in Swiss-Webster mouse lung at 3.7 MBq, iv after 5 mins. It counts as ADME, organism-based. The settings on record: in vivo. In outline:
as §1

Data set [11] concerns Lung. Put plainly: Biodistribution in Swiss-Webster mouse lung at 3.7 MBq, iv after 60 mins. As to conditions: in vivo, 1 h. It counts as ADME, organism-based. In outline:
as §1

Data set [12] deals with Spleen. Kind of data set: Biodistribution in Swiss-Webster mouse spleen at 3.7 MBq, iv after 5 mins. The settings on record: in vivo. It counts as ADME, organism-based. The method, boiled down:
as §1

The test system of data set [13] is Kidney. Kind of data set: Biodistribution in Swiss-Webster mouse kidney at 3.7 MBq, iv after 60 mins. The settings on record: in vivo, 1 h. It counts as ADME, organism-based. In outline:
as §1

Data set [14] in a line: Drug uptake in Swiss-Webster mouse corpus callosum at 111 MBq, iv after 20 mins by magnetic resonance imaging analysis in presence of BDB. It counts as ADME, organism-based. The settings on record: in vivo.
In data set [15] the test system is Liver. Put plainly: Biodistribution in Swiss-Webster mouse liver at 3.7 MBq, iv after 60 mins. It counts as ADME, organism-based. As to conditions: in vivo, 1 h. The method, boiled down:
as §1

The subject of data set [16] is Heart. Kind of data set: Biodistribution in Swiss-Webster mouse heart at 3.7 MBq, iv after 60 mins. It counts as ADME, organism-based. As to conditions: in vivo, 1 h. The method, boiled down: as §1
The nature of data set [17]: Octanol-water partition coefficient, log P of the compound at pH 7.4. It counts as physicochemical. In outline: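 [11C]MeDAS (about 500,000 cpm, >98% radiochemical purity) was partitioned between n-octanol and phosphate buffer (pH 7.40) by vortexing 3 min at room temperature, then centrifuged at 3500 rpm for 5 min. The octanol layer was re-partitioned until values were consistent. logP = log of cpm/g octanol over cpm/g buffer, in triplicate.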

In data set [18] the test system is Stomach. Put plainly: Biodistribution in Swiss-Webster mouse stomach at 3.7 MBq, iv after 30 mins. It counts as ADME, organism-based. As to conditions: in vivo, 0.5 h. The method, boiled down:
as §1

The subject of data set [19] is Intestine. Kind of data set: Biodistribution in Swiss-Webster mouse intestine at 3.7 MBq, iv after 60 mins. It counts as ADME, organism-based. As to conditions: in vivo, 1 h. In outline:
as §1

Data set [20] has as its system Brain. Put plainly: Drug uptake in Plp-Akt-DD transgenic mouse brain at 7.4 MBq, iv after 90 mins by microPET imaging analysis. As to conditions: in vivo, 1.5 h.
In data set [21] the test system is Kidney. Kind of data set: Biodistribution in Swiss-Webster mouse kidney at 3.7 MBq, iv after 30 mins. It counts as ADME, organism-based. As to conditions: in vivo, 0.5 h. The method, boiled down:
as §1

The nature of data set [22]: Drug uptake in Plp-Akt-DD transgenic mouse corpus callosum 7.4 MBq, iv after 90 mins by microPET imaging analysis. The settings on record: in vivo, 1.5 h.
The subject of data set [23] is Heart. Put plainly: Biodistribution in Swiss-Webster mouse heart at 3.7 MBq, iv after 5 mins. It counts as ADME, organism-based. As to conditions: in vivo. In outline:
as §1

The nature of data set [24]: Drug uptake in Swiss-Webster mouse corpus callosum at 111 MBq, iv after 20 mins by magnetic resonance imaging analysis. It counts as ADME, organism-based. As to conditions: in vivo.
Data set [25] concerns Kidney. Kind of data set: Biodistribution in Swiss-Webster mouse kidney at 3.7 MBq, iv after 5 mins. It counts as ADME, organism-based. As to conditions: in vivo. In outline:
as §1

The subject of data set [26] is Lung. Kind of data set: Biodistribution in Swiss-Webster mouse lung at 3.7 MBq, iv after 30 mins. It counts as ADME, organism-based. The settings on record: in vivo, 0.5 h. The method, boiled down:
as §1

Data set [27] deals with Brain. Put plainly: Biodistribution in Swiss-Webster mouse brain at 3.7 MBq, iv after 5 mins. It counts as ADME, organism-based. As to conditions: in vivo. In outline:
(§2)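 [11C]MeDAS, up to 3.7 MBq (100 μCi), was injected into the tail vein of Swiss-Webster mice (20-25 g). Brains were removed at 5, 30 and 60 min, weighed and gamma-counted. Decay-corrected uptake is given as %ID/organ, n = 3, mean ± SD.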

In data set [28] the test system is Liver. Kind of data set: Biodistribution in Swiss-Webster mouse liver at 3.7 MBq, iv after 5 mins. It counts as ADME, organism-based. The settings on record: in vivo. The method, boiled down: as §1
The test system of data set [29] is Brain. Kind of data set: Biodistribution in Swiss-Webster mouse brain at 3.7 MBq, iv after 30 mins. It counts as ADME, organism-based. The settings on record: in vivo, 0.5 h. The method, boiled down: as §2
For data set [30], the system named is Stomach. Put plainly: Biodistribution in Swiss-Webster mouse stomach at 3.7 MBq, iv after 60 mins. It counts as ADME, organism-based. The settings on record: in vivo, 1 h. The method, boiled down:
as §1

Data set [31] has as its system Heart. Kind of data set: Biodistribution in Swiss-Webster mouse heart at 3.7 MBq, iv after 30 mins. It counts as ADME, organism-based. As to conditions: in vivo, 0.5 h. The method, boiled down: as §1
The subject of data set [32] is Brain. Put plainly: Drug uptake in Swiss-Webster mouse brain at 111 MBq, iv after 20 mins by autoradiography. It counts as ADME, organism-based. As to conditions: in vivo.
Data set [33] relates to Spleen. Put plainly: Biodistribution in Swiss-Webster mouse spleen at 3.7 MBq, iv after 60 mins. It counts as ADME, organism-based. As to conditions: in vivo, 1 h. The method, boiled down: as §1
Data set [34] deals with Brain. Kind of data set: Biodistribution in Swiss-Webster mouse brain at 3.7 MBq, iv after 60 mins. It counts as ADME, organism-based. The settings on record: in vivo, 1 h. The method, boiled down:
as §2

As for `CNc1ccc(/C=C/c2ccc(N)cc2)cc1`, the Drug uptake result in data set [1], in [2] and in [3] was “Active” throughout.
One may read the logD as the decadic logarithm of the distribution of all forms, ionised or not, between an organic phase and buffer at a given pH. Read a low logD as lower lipophilicity. In the case of `[11CH3]Nc1ccc(/C=C/c2ccc(N)cc2)cc1`, the Drug uptake was 0.42 %ID in data set [4]; 1 %ID in data set [5]; 0.39 %ID in data set [6]; 10.83 %ID in data set [7]; 0.65 %ID in [8]; “Active” in data set [9]. Also, the Drug uptake in [10] is listed as 0.85 %ID; in [11], 1.2 %ID; in data set [12], 0.28 %ID; in data set [13], 1.78 %ID; in [14] it was “Not Active”; in data set [15], 7.75 %ID. The Drug uptake is 0.75 %ID in data set [16]; 0.67 %ID in [18]; 1.74 %ID in [19]; “Active” in data set [20]; 2 %ID in data set [21]; “Active” in data set [22]. The Drug uptake in data set [23] is recorded as 0.4 %ID; in data set [24], “Active”; in [25] it was 2.69 %ID; in [26], 0.76 %ID; in data set [27], 2.56 %ID; in data set [28], 15.86 %ID. Besides, the Drug uptake is 1.05 %ID in data set [29]; 1.21 %ID in [30]; 0.33 %ID in [31]; “Active” in data set [32]; 0.9 %ID in data set [33]; 1.37 %ID in [34]. This compound also returned a logD in [17] of 2.25.
